# Measurements taken from ChEMBL document CHEMBL1134582 (J Med Chem, 2001).
# Experiments:
# [1] = target: T1, Adenosine receptor A1 (Homo sapiens) (UniProt P30542); test: Inhibition of Forskolin (10 nM) induced cAMP production at human Adenosine A1 receptor (compared to CPA in CHO cells); assay type: cell-based; settings: in the assay text read “10 µM” for “10 nM”
# T1 sequence (whole entry): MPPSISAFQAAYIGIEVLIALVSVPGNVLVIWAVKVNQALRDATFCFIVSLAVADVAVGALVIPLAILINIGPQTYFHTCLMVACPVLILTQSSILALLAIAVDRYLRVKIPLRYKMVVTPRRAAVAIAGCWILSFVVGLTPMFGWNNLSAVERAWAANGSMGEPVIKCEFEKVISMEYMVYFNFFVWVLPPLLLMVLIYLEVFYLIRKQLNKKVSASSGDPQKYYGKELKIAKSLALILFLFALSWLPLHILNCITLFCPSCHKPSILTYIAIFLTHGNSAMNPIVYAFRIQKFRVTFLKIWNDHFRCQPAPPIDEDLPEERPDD
# In short: (§1)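 Cells expressing the human receptor (A1 in CHO) were grown overnight as monolayers and kept in DMEM/HEPES at pH 7.4. […] Forskolin was added at 10 µM (final) for 15 min. cAMP was measured by binding-protein assay. […] Mean ±SEM, n=3.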
# [2] = target: T2, Adenosine receptor A3 (Homo sapiens) (UniProt P0DMS8); test: Agonistic activity expressed as the amount of [35S]GTP gamma-S bound at adenosine A3 receptor; assay type: functional
# T2 sequence (whole entry): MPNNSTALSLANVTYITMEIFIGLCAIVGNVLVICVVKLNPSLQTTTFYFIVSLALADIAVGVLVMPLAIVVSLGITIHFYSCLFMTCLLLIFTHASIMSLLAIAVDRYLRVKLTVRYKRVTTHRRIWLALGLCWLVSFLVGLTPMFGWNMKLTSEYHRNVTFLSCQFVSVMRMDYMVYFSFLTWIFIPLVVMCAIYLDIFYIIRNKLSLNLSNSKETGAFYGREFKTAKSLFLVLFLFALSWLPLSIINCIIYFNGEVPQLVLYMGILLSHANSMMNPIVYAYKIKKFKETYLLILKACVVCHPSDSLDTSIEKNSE
# In short: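 Membranes from CHO cells expressing the human A3 receptor (1–1.5 µg protein) were incubated with 1 µM GDP and no NaCl for 90 min at 25 °C. Mean ±SEM, n=3.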
# [3] = target: T2, Adenosine receptor A3 (Homo sapiens); test: Agonistic activity expressed as the amount of [35S]GTP gamma-S bound +1 uM NECA at adenosine A3 receptor; assay type: functional
# In short: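 Human A3 receptor in CHO-cell membranes (1–1.5 µg) was incubated with 1 µM GDP and no NaCl for 90 min at 25 °C. Mean ±SEM, n=3.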
# [4] = target: T1, Adenosine receptor A1 (Homo sapiens); test: Inhibition of 10 nM Forskolin-induced cAMP production at human Adenosine A1 receptor compared to CPA in CHO cells; assay type: functional, cell-based; settings: in the assay text read “10 µM” for “10 nM”; in short: as §1
# [5] = target: T3, Adenosine receptor A1 (Rattus norvegicus) (UniProt P25099); test: Agonistic activity expressed as the amount of [35S]-GTP gamma-S bound at rat Adenosine A1 receptor; assay type: functional
# T3 sequence (whole entry): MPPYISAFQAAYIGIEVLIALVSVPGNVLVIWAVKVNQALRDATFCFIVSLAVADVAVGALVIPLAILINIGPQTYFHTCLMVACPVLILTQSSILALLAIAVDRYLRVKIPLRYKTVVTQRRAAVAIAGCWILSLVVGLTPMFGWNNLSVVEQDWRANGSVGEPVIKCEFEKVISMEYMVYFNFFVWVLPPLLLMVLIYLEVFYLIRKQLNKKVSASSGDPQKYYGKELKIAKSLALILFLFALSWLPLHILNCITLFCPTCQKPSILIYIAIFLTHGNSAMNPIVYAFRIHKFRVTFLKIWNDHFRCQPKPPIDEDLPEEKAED
# In short: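 [35S]GTPγS binding used 2 µg of rat cortex membrane protein with 10 µM GDP and 100 mM NaCl, incubated 90 min at 25 °C. Mean ±SEM, n=3.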
# [6] = target: T3, Adenosine receptor A1 (Rattus norvegicus); test: Agonistic activity expressed as the amount of [35S]-GTP gamma-S bound +1 uM CPA at rat Adenosine A1 receptor; assay type: functional
# In short: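 Rat cortex membranes (2 µg protein) were incubated with 10 µM GDP and 100 mM NaCl for 90 min at 25 °C. Mean ±SEM, n=3.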
Compound,inhibition [1] [%],other results
COC[C@H]1O[C@@H](n2cnc3c(NCc4cccc(I)c4)ncnc32)[C@H](O)[C@@H]1O,53,–
CCOC[C@H]1O[C@@H](n2cnc3c(NC4CCCC4)ncnc32)[C@H](O)[C@@H]1O,69,–
CCNC(=O)[C@H]1O[C@@H](n2cnc3c(N)ncnc32)[C@H](O)[C@@H]1O,–,Activity [2]: 100; Activity [3]: 100
COC[C@H]1O[C@@H](n2cnc3c(N)nc(Cl)nc32)[C@H](O)[C@@H]1O,78,–
CCOC[C@H]1O[C@@H](n2cnc3c(N)ncnc32)[C@H](O)[C@@H]1O,57,–
COC[C@H]1O[C@@H](n2cnc3c(NCc4cccc(I)c4)nc(Cl)nc32)[C@H](O)[C@@H]1O,37,–
COC[C@H]1O[C@@H](n2cnc3c(NC4CCCC4)nc(Cl)nc32)[C@H](O)[C@@H]1O,73,–
O[C@@H]1[C@H](O)[C@@H](COC2CC2)O[C@H]1n1cnc2c(NC3CCCC3)ncnc21,62,–
CCOC[C@H]1O[C@@H](n2cnc3c(N)nc(Cl)nc32)[C@H](O)[C@@H]1O,67,–
COC[C@H]1O[C@@H](n2cnc3c(NC4CCCC4)ncnc32)[C@H](O)[C@@H]1O,74,–
Nc1nc(Cl)nc2c1ncn2[C@@H]1O[C@H](COC2CC2)[C@@H](O)[C@H]1O,49,–
CCOC[C@H]1O[C@@H](n2cnc3c(NCc4cccc(I)c4)ncnc32)[C@H](O)[C@@H]1O,6,–
O[C@@H]1[C@H](O)[C@@H](COC2CC2)O[C@H]1n1cnc2c(NC3CCCC3)nc(Cl)nc21,43,–
COC[C@H]1O[C@@H](n2cnc3c(N)ncnc32)[C@H](O)[C@@H]1O,–,inhibition [4]: 75%
CCOC[C@H]1O[C@@H](n2cnc3c(NC4CCCC4)nc(Cl)nc32)[C@H](O)[C@@H]1O,62,–
Nc1ncnc2c1ncn2[C@@H]1O[C@H](COC2CC2)[C@@H](O)[C@H]1O,61,–
OC[C@H]1O[C@@H](n2cnc3c(NC4CCCC4)ncnc32)[C@H](O)[C@@H]1O,–,Activity [5]: 100; Activity [6]: 100; inhibition [4]: 69%
